Compounds with a hit are over-represented: about 2.5% of the library has one in this group of screens.
SENP8 block-1: human SENP8 protease inhibitors, primary screen, biochemical, fluorescence, Nedd8 protein substrate, uHTS; Sentrin-specific protease 8 (Homo sapiens), Q96LD8; inhibition, % at 20 µM; 0.64% of 360,000 active; AID 602440, 2012; recombinant SENP8; in the data active means inhibition mostly above about 40%, no sharp cut-off; inactive means mostly below about 27%
SENP7 inh: SENP7 protease inhibitors, primary screen, biochemical, luminescence, uHTS; Sentrin-specific protease 7 (Homo sapiens), Q9BQF6; recombinant SENP7, Z-RLRGG-aminoluciferin luminescence, 40 min; inhibition, % at 5 µM; 1.5% of 330,000 active; AID 434973, 2010;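 active means inhibition above about 50% at the single test dose, limit read from the data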;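 further: plate controls were DMSO with enzyme for no effect and no enzyme buffer wells for full effect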
Target sequence (Q9BQF6 706-1050 limits assumed): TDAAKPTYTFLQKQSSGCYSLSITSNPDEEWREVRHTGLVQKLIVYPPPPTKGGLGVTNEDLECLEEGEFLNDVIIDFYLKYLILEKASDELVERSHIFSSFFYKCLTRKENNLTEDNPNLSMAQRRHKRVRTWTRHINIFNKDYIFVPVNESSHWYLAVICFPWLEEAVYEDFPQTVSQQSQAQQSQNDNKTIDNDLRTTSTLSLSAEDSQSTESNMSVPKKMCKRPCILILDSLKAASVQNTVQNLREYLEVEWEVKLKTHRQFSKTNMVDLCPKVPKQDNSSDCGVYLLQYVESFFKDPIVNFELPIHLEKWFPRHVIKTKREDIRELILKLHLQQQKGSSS
SENP1 inh: human SENP1 catalytic domain inhibitors, primary screen, biochemical, FRET, uHTS. Sentrin-specific protease 1 (Homo sapiens), Q9P0U3. recombinant SENP1 catalytic domain, CyPet-SUMO1-YPet FRET cleavage. inhibition, % at 10 µM. 0.21% of 360,000 active. AID 624204, 2012;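 active means inhibition at least 30% at 10 µM, raw YFP signal under a set limit, fluorescence ratio 0.5 to 1.5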;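 further: 0% = enzyme with DMSO and 100% = no enzyme wells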
Target sequence (Q9P0U3 419-644 limits assumed): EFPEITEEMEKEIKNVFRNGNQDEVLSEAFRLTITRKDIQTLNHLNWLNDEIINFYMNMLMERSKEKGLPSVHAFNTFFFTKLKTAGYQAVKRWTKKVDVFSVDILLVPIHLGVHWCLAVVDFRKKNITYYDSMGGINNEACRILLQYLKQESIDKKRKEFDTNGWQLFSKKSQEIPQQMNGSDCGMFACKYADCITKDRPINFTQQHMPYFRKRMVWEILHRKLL
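System: Recombinant human SENP1 catalytic domain, His6-tagged | Incubation: Enzyme reaction for 50 min at room temperature, dark | Medium: Tris pH 8 with BME, BSA, NP40 and catalase | Also added: 25 nM SUMO1 FRET substrate | Compound: 10 µM single point, 0.5% DMSO | Measured by: FRET fluorescence in CFP and YFP emission channels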
SENP6 block: SENP6 protease inhibitors, primary screen, biochemical, luminescence, uHTS. Recombinant SENP6 catalytic domain, aminoluciferin luminescence. inhibition, % at 10 µM. 1.8% of 330,000 active. AID 2599, 2010;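 active means inhibition above about 50% at the single tested dose, limit read from the data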;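 further: plate controls were DMSO wells with enzyme for no effect and DMSO wells lacking enzyme for full effect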
SENP8 block-2: SENP8 protease inhibitors, primary screen, biochemical, luminescence; purified SENP8, Z-RLRGG-aminoluciferin cleavage; 1.2% of 330,000 active; inhibition, % at 10 µM; in the data active means inhibition above about 50%
Starred values were filed as active, the others as inactive; . = no result given.

SMILES	SENP8 block-1	SENP7 inh	SENP1 inh	SENP6 block	SENP8 block-2
COc1cc(/C=C2/SC(=S)NC2=O)ccc1OS(=O)(=O)c1ccc(C)cc1	20	5	6	-3	8
O=C(NCc1ccccn1)C1CCCN(S(=O)(=O)c2cc(Cl)ccc2Cl)C1 (stereo not given)	43*	.	3	.	.
NC(=S)N=Nc1c(O)n(C2OC(=O)c3ccccc32)c2ccccc12 (stereo not given)	49*	-1	3	-7	-2
CC1CCC2C(=O)N(c3ccc(NC4CCCCC4)c([N+](=O)[O-])c3)C(=O)C2C1 (stereo not given)	24	2	4	-7	1
O=C1/C(=C/c2ccco2)SC(=S)N1CC1CCCO1 (stereo not given)	42*	10	-3	-26	3
COc1ccc(S(=O)(=O)N(C)CC(=O)N2CCCC2)cc1OC	12	-17	2	-21	-1
CCOC(=O)c1ccc(N=Nc2c(C)c(C#N)c(O)[nH]c2=O)cc1	25	98*	0	92*	94*
COc1ccc(/C=C2/C(=O)N(c3ccccc3)N=C2C)cc1OC	75*	30	3	13	2
CC(/C=C/c1ccc(OCc2ccccc2)cc1)=N\O	6	70*	3	43	33
CCCC(=O)N1c2ccccc2C(=C2SC(C(=O)OC)=C(C(=O)OC)S2)C(=S)C1(C)C	67*	5	2	4	6
CCOc1ccc(-n2c(C)nc(O)c2N=Nc2ccccc2)cc1	43*	6	10	-2	3
CC(Sc1ccc(Cl)cc1)C(=O)N(C)CC(=O)Nc1ccc(N2CCOCC2)cc1 (stereo not given)	10	18	-1	-13	-11
N#CC(C#N)=C1c2cc(S(=O)(=O)NCCO)ccc2-c2ccc(S(=O)(=O)NCCO)cc21	24	5	33*	-4	4
O=C(O)c1ccc(-c2nc(-c3ccccc3)cs2)cc1	-87	89*	3	97*	92*
O=C(COc1cc(Cl)c(Cl)cc1Cl)Nc1cccc(O)c1	22	63*	1	48	21
O=C1C(=O)c2cccnc2-c2ncccc21	110*	.	29*	.	.
NC1=C(Cl)C(=O)c2ccccc2C1=O	83*	.	-1	.	.
O=C(O)CSc1nnc2n(-c3ccccc3)c(=O)c3ccccc3n12	7	1	0	-13	-2
CC1(C(=O)NC2CCCC2)CCC(=O)N1CCOc1ccccc1 (stereo not given)	15	.	0	.	.
COc1ccc(-n2nc(N)c(C(N)=O)n2)cc1	-388	3	1	-20	-2
COCCn1c(-c2ccco2)csc1=Nc1cccnc1	9	-5	0	4	0
CNC(=O)Cn1nc(-c2ccc(C)c(S(=O)(=O)N(C)C)c2)c2ccccc2c1=O	13	7	3	3	0
COc1ccc(Cc2nc(-c3ccccn3)no2)cc1	16	9	0	-8	-5
COc1ccc(N(/N=C2\Sc3ccccc3C2=O)C(C)=O)cc1	52*	.	3	.	.
Cc1cc(C)n2nc(S(=O)(=O)NC3CCCCC3)nc2n1	15	6	0	-3	1
SMILES	SENP8 block-1	SENP7 inh	SENP1 inh	SENP6 block	SENP8 block-2
O=C(Nc1ccccc1)Nc1cccc(Cl)c1Cl	17	55*	0	74*	30
Cc1ccc2[nH]c(=O)c(CN(CC3CCCO3)S(=O)(=O)c3c(C)ccc4nsnc34)cc2c1 (stereo not given)	11	4	1	2	5
O=C(C1CCN(S(=O)(=O)c2ccccc2F)CC1)N1CCN(Cc2ccc3c(c2)OCO3)CC1	10	-7	2	-14	-4
O=c1oc(-c2ccc([N+](=O)[O-])cc2)nc2ccc(O)cc12	7	100*	5	95*	95*
CCc1nc2c(OCC3CCCCC3)cccn2c1N(C)C(=O)c1ccccc1F	6	.	0	.	.
O=c1[nH]c(-c2ccco2)nc2sc3c(c12)CCCC3	-53	26	-9	51*	11
CSc1ccccc1NC(=O)Cn1c([N+](=O)[O-])cnc1C	5	9	0	-22	-5
Cc1[nH]c(N=Nc2ccccc2)nc1N=Nc1ccccc1	68*	1	6	-31	-6
O=c1[nH]c(Nc2ccccn2)cc2ccccc12	-499	93*	-69	91*	87*
COc1cccc2c1C(=O)c1c(O)c3c(c(O)c1C2=O)CC(O)(C(C)=O)CC3OC1CC(N(C)C)C(O)C(C)O1 (stereo not given)	49*	.	101	.	.
COCCOC(=O)c1c(N)n(CCCN2CCOCC2)c2nc3ccccc3nc12	-450	13	-110	-7	-8
O=C1/C(=C\c2ccc(-c3ccccc3Cl)o2)SC(=S)N1CC1CCCO1 (stereo not given)	44*	5	-21	9	-18
Clc1ccc(N=c2ssnc2Cl)nc1	37	11	32*	40	9
C[C@H]1CCCCO[C@H](CN(C)CC2CCCCC2)[C@@H](C)CN([C@@H](C)CO)C(=O)c2cc(NS(=O)(=O)c3ccccc3)ccc2O1	11	.	-1	.	.
O=C(CSc1nnc(-c2ccc(O)cc2)n1Cc1ccco1)c1cccs1	16	-2	2	-5	-19
CCOc1ccc(NC(=O)Nc2nc3ccc(S(C)(=O)=O)cc3s2)cc1	-36	2	1	-7	2
O=C1NNC(c2ccccc2)=N/C1=C\c1ccccc1	47*	6	1	2	5
COc1ccccc1C(=O)NC(CCSC)C(=O)NCCCn1nc(C)cc1C (stereo not given)	9	2	2	5	-3
Cc1ccc2c(cnn2C(=O)CCC(=O)N2CCCCC2C)c1 (stereo not given)	2	9	1	4	-3
CCOC(=O)C1(CCCc2ccccc2)CCN(C(=O)CCOC)CC1	6	-6	1	87*	-9
CC1=C(C(=O)Nc2ccc(Cl)cc2)C2(CCCCC2)C(C(N)=O)C(=S)N1 (stereo not given)	.	-4	.	-10	-5
Clc1cc(Cl)c2nc(N3CCCC3)sc2c1	8	36	2	-1	29
CC1(C)Cc2c(sc(NC(=O)C(=O)N3CCCC3)c2C(=O)O)CO1	22	15	1	4	-7
O=C1N/C(=N/O)S/C1=C/c1cccc([N+](=O)[O-])c1	30	13	1	57*	19
CN(C1=C(NC(=O)c2ccc(Cl)cc2)C(=O)c2ccccc2C1=O)c1ccccc1	57*	15	1	25	10
FC(F)(F)Oc1ccc(Nc2nc(N3CCOCC3)nc(N3CCOCC3)n2)cc1	6	-8	2	-13	1
COc1ccc(-c2csc(NCCc3nc4cc(C(=O)NCCCO)ccc4n3Cc3ccc(C)cc3)n2)cc1	3	-2	-4	-14	-5
C/C=C(\C)CN1CCCC(N(C)CCc2ccc(OC)c(OC)c2)C1 (stereo not given)	11	1	-2	18	13
Cn1nc(-c2ccccn2)nc2c(=O)n(C)c(=O)nc1-2	93*	96*	33*	-8	97*
